mABHD4 FP – inhibits mouse alpha/beta hydrolase domain 4 | inhibition, % at 8.92 µM | Q8VD66 | hit rate 0.54% among 370,000 | purified mABHD4, FP-Rh probe fluorescence polarization;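 active = inhibition exceeding the mean over every tested compound plus 3 SD, cut at about 30% in these data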
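Test system: mABHD4 protein; Read-out basis: % inhibition; Incubation: 45 min + 60 min at 25 °C; Repeats: single replicate; Technique: fluorescence polarization with parallel and perpendicular emission, 525/598 nm; Compound: 8.92 µM, single dose; Benchmarks: full inhibition S159A mutant plus DMSO, zero as sample-well median.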
HTRA1 inhibitor – inhibitors of human serine peptidase HTRA1. Q92743. recombinant HTRA1, FP-rhodamine activity-based probe, fluorescence polarization. inhibition, % at 5.96 µM. hit rate 0.5% among 340,000; in the data active = inhibition above about 36%
TCR CD3 inh – human TCR-CD3 binding inhibition; TAMRA-labeled TCR probe fluorescence, biochemical; inhibition, % at 9.4 µM; hit rate 0.37% among 360,000; AID 651800; in the data active = inhibition above about 19%;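 note: recombinant mutant TCR 2C K166C tagged with TAMRA read by polarization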
PRMT1 inh – inhibitors of human PRMT1; Q99873; recombinant PRMT1, activity-based probe fluorescence polarization; inhibition, % at 2.79 µM; hit rate 1.3% among 370,000;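 active = inhibition above about 21% made by adding two undisclosed values, limit read from the data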
SIAE primary – inhibitors of human sialic acid acetylesterase SIAE; AID 1053197; hit rate 0.69% among 370,000; Q9HAT2; inhibition, % at 9.66 µM; SIAE FP-Rh probe binding, fluorescence polarization;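 active = inhibition above a cutoff: mean of compounds within the control limits plus 3 SD of those, cut at about 17% in these data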
Target sequence (Q9HAT2 whole entry, looked up): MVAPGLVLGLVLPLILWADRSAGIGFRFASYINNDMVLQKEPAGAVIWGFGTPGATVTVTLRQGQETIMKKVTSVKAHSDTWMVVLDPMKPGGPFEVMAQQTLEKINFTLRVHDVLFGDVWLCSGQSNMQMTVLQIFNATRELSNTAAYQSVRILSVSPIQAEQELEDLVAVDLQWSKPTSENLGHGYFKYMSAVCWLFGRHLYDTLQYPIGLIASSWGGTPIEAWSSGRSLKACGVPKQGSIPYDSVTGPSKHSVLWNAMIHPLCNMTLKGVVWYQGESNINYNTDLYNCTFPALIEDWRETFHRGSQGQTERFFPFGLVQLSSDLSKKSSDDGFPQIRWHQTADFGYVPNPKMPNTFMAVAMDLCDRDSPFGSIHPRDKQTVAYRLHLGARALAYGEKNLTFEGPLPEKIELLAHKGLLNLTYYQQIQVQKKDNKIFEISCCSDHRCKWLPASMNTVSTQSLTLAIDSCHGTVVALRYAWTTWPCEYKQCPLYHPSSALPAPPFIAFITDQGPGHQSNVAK
SIAE inh conf – human SIAE inhibition, confirmation. AID 1117263. hit rate 13% among 2,300. inhibition, % at 9.66 µM. SIAE FP-Rh activity-based probe, fluorescence polarization. shares compounds with SIAE primary;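 active = mean inhibition of the replicates above the hit cutoff set in the primary screen, cut at about 17% in these data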;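 note: inhibitors lower polarization as more probe stays unbound to SIAE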
Each line names hits and unclear results; the compound was inactive in the other large screens (follow-up assays come after a bar, where shown). Rows were chosen to be rich in hits. Some 2.5% of all compounds tested hit in one or more screens of this group.

COc1cc(Br)cc(/C=N/NC(=O)Cc2ccccc2)c1O	none
CCOC(=O)c1ccc(NC(=S)N2CCN(S(C)(=O)=O)CC2)cc1	none
C(=N\C(/N=C/c1ccco1)c1ccco1)/c1ccco1	none
CC(C)[C@H](NC(=O)c1ccc(Cl)cc1Cl)C(=O)N1CCC[C@H]1C(=O)NCc1ccccc1	none (no result: HTRA1 inhibitor)
COC(=O)[C@]12C[C@H](CC(=O)NCc3ccccc3)C(=O)N(CCc3ccc(OC)c(OC)c3)C1=C[C@H](C(C)C)O[C@@H]2C1CC1	none (no result: HTRA1 inhibitor, TCR CD3 inh)
CCCC(=O)N1CCC[C@]2(CC[C@@H](CCC#N)O2)C1	none (no result: HTRA1 inhibitor, TCR CD3 inh)
Cc1nc2c3ccccc3nc(NNC(=O)CCC(=O)N3CCCC(C)C3)n2n1 (centres undefined)	SIAE primary 19 | SIAE inh conf inactive
O=S(=O)(Nc1cccc2[nH]ncc12)c1cccs1	none
Cc1nc(N2CCN(c3ccccn3)CC2)c2c(C)c(C(=O)Nc3c(C)cc(Br)cc3C)sc2n1	SIAE primary 17 | SIAE inh conf inactive
O=C(COC(=O)COc1ccc(Cl)cc1)Nc1ccc2c(c1)OCCO2	SIAE primary 18.2 | SIAE inh conf inactive
CCCC[C@H]1C2CC(OC(=O)Nc3cccc(C(F)(F)F)c3)C(C2)[C@H]2CCCCN21 (some centres undefined)	none (no result: HTRA1 inhibitor, TCR CD3 inh)
COC(=O)[C@]1(C)CN(C(=O)OC(C)(C)C)C2=C1C(=O)C[C@@](C)(C(=O)OC(C)(C)C)C2	none (no result: HTRA1 inhibitor, TCR CD3 inh)
CCOC(=O)C1=C(C)N=c2s/c(=C/c3ccc(OCC(=O)O)cc3)c(=O)n2C1c1cc(OC)c(OC)c(OC)c1 (centres undefined)	none
COc1ccc2c(Cl)c(C(=O)NN)sc2c1	none
COc1ccc(NC(=O)CN2C(=O)C(C)Oc3ccc(C)cc32)cc1 (centres undefined)	SIAE primary 21 | SIAE inh conf inactive
COc1ccc(CN2C(=O)C(CC(C)C)Nc3ncnc(N4CCN(c5ccccn5)CC4)c32)cc1 (centres undefined)	SIAE primary 18.1 | SIAE inh conf inactive
CCN(Cc1cn(Cc2ccccc2)nn1)S(=O)(=O)c1ccccc1Br	none (no result: HTRA1 inhibitor, TCR CD3 inh)
COc1ccc(N2C(=O)CC(N3CCN(c4ccc(Cl)cc4)CC3)C2=O)cc1 (centres undefined)	none
CCc1cc(/C(Cc2ccc3ccccc3n2)=N\O)c(O)cc1O	SIAE primary 61 | SIAE inh conf 40
CNc1oc(Cc2cccc3ccccc23)nc1C#N	SIAE primary 18 | SIAE inh conf inactive
N#CC(=C1C=CC(=NO)C(Cl)=C1)c1ccccc1	none (no result: HTRA1 inhibitor)
COCCNc1nc(NCC2CCCCC2)c2sc(-c3ccccc3)cc2n1	SIAE primary 20.5 (no result: HTRA1 inhibitor) | SIAE inh conf 32.2
Cc1ccc(NC(=O)CN2C(=O)N/C(=C/c3ccc(C)s3)C2=O)cc1	none
O=C1CC(c2ccco2)CC(O)=C1C=Nc1ccccc1-c1ccccc1 (centres undefined)	SIAE primary 27 | SIAE inh conf inactive
Cc1nc(NN)c2c3c(sc2n1)COC(C)(C)C3	SIAE primary 27 | SIAE inh conf inactive
OC(c1ccccc1)(c1ccccc1)C1CCN(CCCNc2cccc(Br)c2)CC1	none (no result: HTRA1 inhibitor, TCR CD3 inh)
Cn1cccc1C(=O)N1CCN(S(=O)(=O)c2cccc3ccccc23)CC1	none (no result: HTRA1 inhibitor, TCR CD3 inh)
COc1ccccc1NC(=O)Nc1nc(CC(=O)Nc2ccc(N(C)C)cc2)cs1	SIAE primary 27 | SIAE inh conf inactive
COC(=O)COc1ccc(-c2nn(C)c(=O)c3ccccc23)cc1	SIAE primary 20 | SIAE inh conf inactive
N#Cc1ccc(/C=C2\CC3(OC(=O)C4CCCC4)CCCN2C3)cc1 (centres undefined)	SIAE primary 22.6 (no result: HTRA1 inhibitor, TCR CD3 inh) | SIAE inh conf inactive
CC(=O)NC(c1ccco1)c1cc(Cl)c2cccnc2c1O (centres undefined)	SIAE primary 18 (no result: HTRA1 inhibitor) | SIAE inh conf inactive
CCOc1ccc(C(=O)N/N=C/c2ccc(-c3ccc(S(=O)(=O)Nc4ncccn4)cc3)o2)cc1	none
COc1ccc(C#CCN(Cc2ccc(OC)cc2OC)C(N)=NC(=O)CCc2ccccc2)cc1	none (no result: HTRA1 inhibitor, TCR CD3 inh)
